Reference: ChEMBL document CHEMBL1138555, “N-acylated and N,N'-diacylated imidazolidine-2-thione derivatives and N,N'-diacylated tetrahydropyrimidine-2(1H)-thione analogues: synthesis and antiproliferative activity” (Eur J Med Chem, 2009)
Activity calls are given as the source filed them. The calls are words filed in the database; no cut-off is given here.

Experiments:
[1] = test system: Human immunodeficiency virus 1; assay: Antiviral activity against HIV1 in human MT4 cells assessed as prevention of virus-induced cytopathogenicity; format: functional, organism-based
Outline: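 MT-4 cells, 1 × 10⁴ per well, with serial compound dilutions from a 100 mM DMSO stock. Infected with HIV-1 at 100 CCID50. Four-day incubation at 37 °C, then viable cells measured by MTT. Read-out is inhibition of virus-induced cytopathogenicity, assessed at non-cytotoxic concentrations.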

[2] = test system: MDA-MB-231; assay: Growth inhibition of human MDA-MB-231 cells after 48 hrs by sulforhodamine B assay; format: functional; details: MDA-MB-231, 48 h
Outline: (§1)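 NCI screen panel. Five 10-fold concentrations from 10^-4 to 10^-8 M. Exposure for the last 48 h of a 72 h incubation. Growth estimated by sulforhodamine B protein assay. GI50 is the concentration giving 50% growth inhibition. Where that level was not reached or was exceeded, the value is given as above or below the highest or lowest concentration tested.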

[3] = test system: UACC-257; assay: Growth inhibition of human UACC257 cells after 48 hrs by sulforhodamine B assay; format: functional; details: UACC-257, 48 h
Outline: (§2)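 NCI in vitro panel screen. Compounds tested at five 10-fold dilutions, 10^-4 to 10^-8 M. Cells in 96-well plates were exposed for the last 48 h of a 72 h incubation. Viability/growth was read by sulforhodamine B protein assay. GI50 is the concentration giving 50% growth inhibition. Values beyond the tested range are reported as greater or less than the maximum or minimum concentration.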

[4] = test system: NCI-H522; assay: Growth inhibition of human NCI-H522 cells after 48 hrs by sulforhodamine B assay; format: functional; details: NCI-H522, 48 h; outline: as §1
[5] = test system: DU-145; assay: Growth inhibition of human DU145 cells after 48 hrs by sulforhodamine B assay; format: functional; details: DU-145, 48 h; outline: as §1
[6] = test system: 786-0; assay: Growth inhibition of human 786-0 cells after 48 hrs by sulforhodamine B assay; format: functional; details: 786-0, 48 h; outline: as §1
[7] = test system: OVCAR-8; assay: Growth inhibition of human OVCAR8 cells after 48 hrs by sulforhodamine B assay; format: functional; details: OVCAR-8, 48 h; outline: as §1
[8] = test system: HOP-92; assay: Growth inhibition of human HOP92 cells after 48 hrs by sulforhodamine B assay; format: functional; details: HOP-92, 48 h; outline: as §1
[9] = test system: NCI/ADR-RES; assay: Growth inhibition of human NCI/ADR-RES cells after 48 hrs by sulforhodamine B assay; format: functional; outline: as §1
[10] = test system: CAKI-1; assay: Growth inhibition of human Caki1 cells after 48 hrs by sulforhodamine B assay; format: functional; details: CAKI-1, 48 h; outline: as §1
[11] = test system: OVCAR-3; assay: Growth inhibition of human OVCAR-3 cells after 48 hrs by sulforhodamine B assay; format: functional; details: OVCAR-3, 48 h; outline: as §1
[12] = test system: MT4; assay: Antiproliferative activity against human MT4 cells assessed as reduction of growth by MTT assay; format: functional, cell-based
Outline: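 MT-4 lymphoblastoid T cells (ATCC) in RPMI 1640 with 10% FCS, penicillin/streptomycin, checked for mycoplasma. 1 × 10⁴ mock-infected cells per well with serial dilutions from a 100 mM DMSO stock. Incubated 4 days at 37 °C, viable cells counted by MTT. IC50 versus untreated controls by linear regression. Mean of three separate experiments.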

[13] = test system: SNB-19; assay: Growth inhibition of human SNB19 cells after 48 hrs by sulforhodamine B assay; format: functional; details: SNB-19, 48 h; outline: as §2
[14] = test system: Malme-3M; assay: Growth inhibition of human MALME-3M cells after 48 hrs by sulforhodamine B assay; format: functional; outline: as §1
[15] = test system: MDA-MB-435; assay: Growth inhibition of human MDA-MB-435 cells after 48 hrs by sulforhodamine B assay; format: functional; details: MDA-MB-435, 48 h; outline: as §1
[16] = test system: OVCAR-4; assay: Growth inhibition of human OVCAR4 cells after 48 hrs by sulforhodamine B assay; format: functional; details: OVCAR-4, 48 h; outline: as §1
[17] = test system: T47D; assay: Growth inhibition of human T47D cells after 48 hrs by sulforhodamine B assay; format: functional; outline: as §2
[18] = test system: UACC-62; assay: Growth inhibition of human UACC62 cells after 48 hrs by sulforhodamine B assay; format: functional; details: UACC-62, 48 h; outline: as §2
[19] = test system: SW-620; assay: Growth inhibition of human SW620 cells after 48 hrs by sulforhodamine B assay; format: functional; details: SW-620, 48 h; outline: as §2
[20] = test system: SF-268; assay: Growth inhibition of human SF268 cells after 48 hrs by sulforhodamine B assay; format: functional; details: SF-268, 48 h; outline: as §1
[21] = test system: MCF7; assay: Growth inhibition of human MCF7 cells after 48 hrs by sulforhodamine B assay; format: functional; details: MCF7, 48 h; outline: as §1
[22] = test system: HCT-15; assay: Growth inhibition of human HCT15 cells after 48 hrs by sulforhodamine B assay; format: functional; details: HCT-15, 48 h; outline: as §1
[23] = test system: HOP-62; assay: Growth inhibition of human HOP62 cells after 48 hrs by sulforhodamine B assay; format: functional; details: HOP-62, 48 h; outline: as §1
[24] = test system: UO-31; assay: Growth inhibition of human UO31 cells after 48 hrs by sulforhodamine B assay; format: functional; details: UO-31, 48 h; outline: as §2
[25] = test system: K562; assay: Growth inhibition of human K562 cells after 48 hrs by sulforhodamine B assay; format: functional; details: K562, 48 h; outline: as §1
[26] = test system: NCI-H460; assay: Growth inhibition of human NCI-H460 cells after 48 hrs by sulforhodamine B assay; format: functional; details: NCI-H460, 48 h; outline: as §1
[27] = test system: SK-MEL-5; assay: Growth inhibition of human SK-MEL-5 cells after 48 hrs by sulforhodamine B assay; format: functional; details: SK-MEL-5, 48 h; outline: as §1
[28] = test system: M14; assay: Growth inhibition of human M14 cells after 48 hrs by sulforhodamine B assay; format: functional; details: M14, 48 h; outline: as §1
[29] = test system: SR; assay: Growth inhibition of human SR cells after 48 hrs by sulforhodamine B assay; format: functional; outline: as §2
[30] = test system: U-251; assay: Growth inhibition of human U251 cells after 48 hrs by sulforhodamine B assay; format: functional; details: U-251, 48 h; outline: as §2
[31] = test system: ACHN; assay: Growth inhibition of human ACHN cells after 48 hrs by sulforhodamine B assay; format: functional; outline: as §1
[32] = test system: A549; assay: Growth inhibition of human A549 cells after 48 hrs by sulforhodamine B assay; format: functional; details: A549, 48 h; outline: as §1
[33] = test system: TK-10; assay: Growth inhibition of human TK10 cells after 48 hrs by sulforhodamine B assay; format: functional; details: TK-10, 48 h; outline: as §2
[34] = test system: HT-29; assay: Growth inhibition of human HT-29 cells after 48 hrs by sulforhodamine B assay; format: functional; details: HT-29, 48 h; outline: as §1
[35] = test system: EKVX; assay: Growth inhibition of human EKVX cells after 48 hrs by sulforhodamine B assay; format: functional; outline: as §1
[36] = test system: SK-OV-3; assay: Growth inhibition of human SKOV3 cells after 48 hrs by sulforhodamine B assay; format: functional; details: SK-OV-3, 48 h; outline: as §1
[37] = test system: NCI-H23; assay: Growth inhibition of human NCI-H23 cells after 48 hrs by sulforhodamine B assay; format: functional; details: NCI-H23, 48 h; outline: as §1
[38] = test system: SK-MEL-28; assay: Growth inhibition of human SK-MEL-28 cells after 48 hrs by sulforhodamine B assay; format: functional; details: SK-MEL-28, 48 h; outline: as §1
[39] = test system: NCI-H322M; assay: Growth inhibition of human NCI-H322M cells after 48 hrs by sulforhodamine B assay; format: functional; outline: as §1
[40] = test system: IGROV-1; assay: Growth inhibition of human IGROV1 cells after 48 hrs by sulforhodamine B assay; format: functional; details: IGROV-1, 48 h; outline: as §1
[41] = test system: PC-3; assay: Growth inhibition of human PC3 cells after 48 hrs by sulforhodamine B assay; format: functional; details: PC-3, 48 h; outline: as §1
[42] = test system: SN12C; assay: Growth inhibition of human SN12C cells after 48 hrs by sulforhodamine B assay; format: functional; outline: as §2
[43] = test system: HCT-116; assay: Growth inhibition of human HCT116 cells after 48 hrs by sulforhodamine B assay; format: functional; details: HCT-116, 48 h; outline: as §1
[44] = test system: MOLT-4; assay: Growth inhibition of human MOLT4 cells after 48 hrs by sulforhodamine B assay; format: functional; details: MOLT-4, 48 h; outline: as §1
[45] = test system: BT-549; assay: Growth inhibition of human BT549 cells after 48 hrs by sulforhodamine B assay; format: functional; details: BT-549, 48 h; outline: as §1
[46] = test system: SF-295; assay: Growth inhibition of human SF295 cells after 48 hrs by sulforhodamine B assay; format: functional; details: SF-295, 48 h; outline: as §1
[47] = test system: LOX IMVI; assay: Growth inhibition of human LOXIMVI cells after 48 hrs by sulforhodamine B assay; format: functional; outline: as §1
[48] = test system: KM12; assay: Growth inhibition of human KM12 cells after 48 hrs by sulforhodamine B assay; format: functional; details: KM12, 48 h; outline: as §1
[49] = Growth inhibition of human […] cells after 48 hrs by sulforhodamine B assay; format: functional; outline: as §1
[50] = test system: HL-60(TB); assay: Growth inhibition of human HL-60(TB) cells after 48 hrs by sulforhodamine B assay; format: functional; details: HL-60, 48 h
Outline: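 NCI 60-cell-line screen protocol: cells exposed to compound at five 10-fold dilutions from 10^-4 to 10^-8 M for the last 48 h of a 72 h incubation. Sulforhodamine B protein assay estimated viability/growth. GI50 (50% growth inhibition) derived; where not reached or exceeded, reported as greater or less than the highest or lowest concentration tested.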

[51] = test system: COLO 205; assay: Growth inhibition of human COLO205 cells after 48 hrs by sulforhodamine B assay; format: functional; details: COLO 205, 48 h; outline: as §1
[52] = test system: SK-MEL-2; assay: Growth inhibition of human SK-MEL-2 cells after 48 hrs by sulforhodamine B assay; format: functional; details: SK-MEL-2, 48 h; outline: as §1
[53] = test system: RXF 393; assay: Growth inhibition of human RXF393 cells after 48 hrs by sulforhodamine B assay; format: functional; details: RXF 393, 48 h; outline: as §1

## O=C(C(=CN1CCNC1=S)C(=O)c1ccccc1)c1ccccc1
[1]
  Activity: inactive

## CC(C)(C)C(=O)/C(C#N)=C/N1CCNC1=S
[1]
  Activity: inactive

## N#C/C(=C\N1CCN(C(=O)c2ccco2)C1=S)C(N)=O
[2]
  GI50: 13.1 µM
[3]
  GI50: 23.3 µM
[4]
  GI50: 18.7 µM
[5]
  GI50: 29.8 µM
[6]
  GI50: 18 µM
[7]
  GI50: 43.6 µM
[8]
  GI50: 25.5 µM
[9]
  GI50: 25.4 µM
[10]
  GI50: 11.8 µM
[11]
  GI50: 19 µM
[12]
  IC50: 4 µM
[13]
  GI50: 36.4 µM
[14]
  GI50: 12.5 µM
[15]
  GI50: 14.6 µM
[16]
  GI50: 18.5 µM
[17]
  GI50: 9.3 µM
[18]
  GI50: 14 µM
[19]
  GI50: 22.1 µM
[20]
  GI50: 11.7 µM
[21]
  GI50: 1.7 µM
[22]
  GI50: 3.8 µM
[23]
  GI50: 25.6 µM
[24]
  GI50: 23.5 µM
[25]
  GI50: 9.1 µM
[26]
  GI50: 4 µM
[27]
  GI50: 16.5 µM
[28]
  GI50: 16.5 µM
[29]
  GI50: 3 µM
[30]
  GI50: 11.5 µM
[31]
  GI50: 11 µM
[32]
  GI50: 34.5 µM
[33]
  GI50: 12.1 µM
[34]
  GI50: 24.1 µM
[35]
  GI50: 0.3 µM
[36]
  GI50: 42.6 µM
[37]
  GI50: 21.4 µM
[38]
  GI50: 15.8 µM
[39]
  GI50: 17.6 µM
[40]
  GI50: 24 µM
[41]
  GI50: 35.6 µM
[42]
  GI50: 12 µM
[43]
  GI50: 21.2 µM
[44]
  GI50: 39.8 µM
[45]
  GI50: 22.5 µM
[46]
  GI50: 32.1 µM
[47]
  GI50: 2.5 µM
[48]
  GI50: 7.5 µM
[49]
  GI50: 12.4 µM
[50]
  GI50: 22 µM
[51]
  GI50: 24.9 µM
[52]
  GI50: 24.4 µM
[53]
  GI50: 19.2 µM

## CC(=O)C(=CN1CCNC1=S)C(C)=O
[1]
  Activity: inactive
